Assay results: ChEMBL document CHEMBL4680097 (J Med Chem, 2016)
Active and inactive are the calls of the source. The calls are words filed in the database; no cut-off is given here.

What was measured:
Histone deacetylase 2 [1] = target: T1, Histone deacetylase 2 (Homo sapiens, UniProt Q92769); experiment: Inhibition of recombinant HDAC2 (unknown origin) at 2 uM incubated for 15 mins before substrate addition and measured after 30 to 45 mins by HDAC-Glo substrate
Procedure, shortened: (§1)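 HDAC isoforms captured from HeLa cell lysate with plate-bound isoform-specific antibodies (lysate 100 µg/mL for HDAC1/2, 1 mg/mL for HDAC3/6); inhibitor in DMSO preincubated 15 min at room temperature, then HDAC-Glo substrate/developer 30–45 min; luminescence, background-corrected against no-antibody wells; % activity vs DMSO control; at least two independent trials, mean ± standard error. Concentrations are final.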

[2] = system: Panel NCI-60 (60 carcinoma cell lines); experiment: Growth inhibition of human NCI-60 cells assessed as cell growth at 10 uM; type: functional; settings: read-out: Activity
Procedure, shortened: (§2)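 NCI-60 human tumour cell line panel; initial single-dose screen at 10 μM, growth inhibition reported per cell line.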

HCT-116 = experiment: Growth inhibition of human HCT-116 cells incubated for 96 hrs by MTS assay; type: functional
[3] = system: Panel NCI-60 (60 carcinoma cell lines); experiment: Growth inhibition of human NCI-60 cells at 10 uM; type: functional; settings: read-out: GI; procedure, shortened: as §2
[4] = target: T2, Histone deacetylase (Homo sapiens) (UniProt Q13547+O15379+Q9UBN7+Q92769+Q9UQL6+Q8WUI4+Q9BY41+Q96DB2+P56524+Q9UKV0+Q969S8); experiment: Inhibition of HDAC in human HCT-116 cells assessed increase in global histone H3 lysine 9 acetylation at 100 nM incubated for 24 hrs by Western blot analysis; type: cell-based
Procedure, shortened: (§3)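 HCT116 cells exposed 24 h at 10 nM, 100 nM or 1 μM; global histone H3 lysine 9 acetylation detected by Western blot.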

Histone deacetylase 3 [5] = target: T3, Histone deacetylase 3 (Homo sapiens, UniProt O15379); experiment: Inhibition of recombinant HDAC3 (unknown origin) at 2 uM incubated for 15 mins before substrate addition and measured after 30 to 45 mins by HDAC-Glo substrate; procedure, shortened: as §1
Histone deacetylase 1 [6] = target: T4, Histone deacetylase 1 (Homo sapiens, UniProt Q13547); experiment: Inhibition of recombinant HDAC1 (unknown origin) at 2 uM incubated for 15 mins before substrate addition and measured after 30 to 45 mins by HDAC-Glo substrate; procedure, shortened: as §1
[7] = target: T2, Histone deacetylase (Homo sapiens); experiment: Inhibition of HDAC in human HCT-116 cells assessed increase in global histone H3 lysine 9 acetylation at 10 nM incubated for 24 hrs by Western blot analysis; type: cell-based; procedure, shortened: as §3
Histone deacetylase 2 [8] = target: T1, Histone deacetylase 2; experiment: Inhibition of recombinant HDAC2 (unknown origin)incubated for 15 mins before substrate addition and measured after 30 to 45 mins by HDAC-Glo substrate; procedure, shortened: as §1
Histone deacetylase 1 [9] = target: T4, Histone deacetylase 1; experiment: Inhibition of recombinant HDAC1 (unknown origin) incubated for 15 mins before substrate addition and measured after 30 to 45 mins by HDAC-Glo substrate; procedure, shortened: as §1
Histone deacetylase 2 [10] = target: T1, Histone deacetylase 2; experiment: Inhibition of recombinant HDAC2 (unknown origin) at 1 uM incubated for 15 mins before substrate addition and measured after 30 to 45 mins by HDAC-Glo substrate; procedure, shortened: as §1
Histone deacetylase 1 [11] = target: T4, Histone deacetylase 1; experiment: Inhibition of recombinant HDAC1 (unknown origin) at 1 uM incubated for 15 mins before substrate addition and measured after 30 to 45 mins by HDAC-Glo substrate; procedure, shortened: as §1
Histone deacetylase 3 [12] = target: T3, Histone deacetylase 3; experiment: Inhibition of recombinant HDAC3 (unknown origin) at 1 uM incubated for 15 mins before substrate addition and measured after 30 to 45 mins by HDAC-Glo substrate; procedure, shortened: as §1
Homo sapiens [13] = species on record: Homo sapiens; experiment: Selectivity index, ratio of IC50 for recombinant HDAC6 (unknown origin) to IC50 for recombinant HDAC3 (unknown origin)
Histone deacetylase 3 [14] = target: T3, Histone deacetylase 3; experiment: Inhibition of recombinant HDAC3 (unknown origin)incubated for 15 mins before substrate addition and measured after 30 to 45 mins by HDAC-Glo substrate; procedure, shortened: as §1
Homo sapiens [15] = species on record: Homo sapiens; experiment: Selectivity index, ratio of IC50 for recombinant HDAC6 (unknown origin) to IC50 for recombinant HDAC1 (unknown origin)
Histone deacetylase 1 [16] = target: T4, Histone deacetylase 1; experiment: Inhibition of recombinant HDAC1 (unknown origin) at 250 nM incubated for 15 mins before substrate addition and measured after 30 to 45 mins by HDAC-Glo substrate; procedure, shortened: as §1
Homo sapiens [17] = species on record: Homo sapiens; experiment: Selectivity index, ratio of IC50 for recombinant HDAC6 (unknown origin) to IC50 for recombinant HDAC2 (unknown origin)
Histone deacetylase 2 [18] = target: T1, Histone deacetylase 2; experiment: Inhibition of recombinant HDAC2 (unknown origin) at 250 nM incubated for 15 mins before substrate addition and measured after 30 to 45 mins by HDAC-Glo substrate; procedure, shortened: as §1
Histone deacetylase 3 [19] = target: T3, Histone deacetylase 3; experiment: Inhibition of recombinant HDAC3 (unknown origin) at 250 nM incubated for 15 mins before substrate addition and measured after 30 to 45 mins by HDAC-Glo substrate; procedure, shortened: as §1

T1 sequence (Q92769 whole entry, canonical isoform): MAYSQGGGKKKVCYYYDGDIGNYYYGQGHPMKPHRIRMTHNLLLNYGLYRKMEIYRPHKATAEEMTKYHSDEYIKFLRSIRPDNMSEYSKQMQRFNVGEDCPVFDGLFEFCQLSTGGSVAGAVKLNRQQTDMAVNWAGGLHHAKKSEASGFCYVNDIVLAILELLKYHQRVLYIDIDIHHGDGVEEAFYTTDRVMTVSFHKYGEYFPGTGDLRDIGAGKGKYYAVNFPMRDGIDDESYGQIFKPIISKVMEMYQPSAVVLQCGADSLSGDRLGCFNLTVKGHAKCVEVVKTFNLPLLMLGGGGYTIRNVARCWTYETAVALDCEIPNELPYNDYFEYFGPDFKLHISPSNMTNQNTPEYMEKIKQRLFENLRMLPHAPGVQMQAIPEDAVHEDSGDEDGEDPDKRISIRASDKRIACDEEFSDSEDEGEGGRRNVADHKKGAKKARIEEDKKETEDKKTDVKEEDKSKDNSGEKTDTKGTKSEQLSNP
T4 sequence (Q13547 whole entry): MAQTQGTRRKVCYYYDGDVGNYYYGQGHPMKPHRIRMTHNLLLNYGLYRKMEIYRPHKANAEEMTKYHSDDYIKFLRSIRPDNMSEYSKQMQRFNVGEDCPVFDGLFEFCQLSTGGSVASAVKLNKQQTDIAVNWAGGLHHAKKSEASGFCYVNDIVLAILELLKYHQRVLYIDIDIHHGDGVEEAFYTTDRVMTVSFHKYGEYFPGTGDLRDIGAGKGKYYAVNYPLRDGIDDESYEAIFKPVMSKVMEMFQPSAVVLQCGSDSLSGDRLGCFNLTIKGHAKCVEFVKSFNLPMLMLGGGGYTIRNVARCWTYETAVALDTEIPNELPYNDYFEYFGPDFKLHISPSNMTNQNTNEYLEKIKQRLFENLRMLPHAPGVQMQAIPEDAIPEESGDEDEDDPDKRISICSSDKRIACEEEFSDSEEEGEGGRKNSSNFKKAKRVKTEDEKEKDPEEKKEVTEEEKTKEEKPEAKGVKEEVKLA
T3 sequence (O15379 whole entry): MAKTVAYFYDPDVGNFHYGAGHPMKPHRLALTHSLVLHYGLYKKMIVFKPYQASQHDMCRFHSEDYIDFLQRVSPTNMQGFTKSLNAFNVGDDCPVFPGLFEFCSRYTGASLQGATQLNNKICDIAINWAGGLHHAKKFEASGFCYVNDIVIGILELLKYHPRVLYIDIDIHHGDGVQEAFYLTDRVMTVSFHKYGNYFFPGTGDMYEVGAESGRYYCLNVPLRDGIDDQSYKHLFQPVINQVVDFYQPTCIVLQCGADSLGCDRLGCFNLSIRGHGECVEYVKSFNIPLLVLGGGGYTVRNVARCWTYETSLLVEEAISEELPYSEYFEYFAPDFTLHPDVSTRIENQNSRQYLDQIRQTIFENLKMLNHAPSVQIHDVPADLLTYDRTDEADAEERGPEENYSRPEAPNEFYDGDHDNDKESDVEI

SMILES | GI50 (HCT-116) [nM] | inhibition [4] | Increase in histone H3K9 acetylation (qualitative call) [7] | inhibition (Histone deacetylase 1 [16]) | inhibition (Histone deacetylase 2 [18]) | inhibition (Histone deacetylase 3 [19]) | growth at 10 µM [2] [%] | inhibition of growth at 10 µM [3] [%] | other results
CCCCCCCC(=O)SCC/C=C/[C@@H]1CC(=O)NCc2nc(cs2)C2=N[C@@](C)(CS2)C(=O)N[C@@H](C(C)C)C(=O)O1 [LARGAZOLE] | 65 |  | Active |  |  |  |  | 60 | IC50 (Histone deacetylase 2 [8]): 64 nM; IC50 (Histone deacetylase 1 [9]): 61 nM
CCCCCCCC(=O)SCC/C=C/[C@@H]1CC(=O)NCc2cccc(n2)CN(Cc2ccc(C(F)(F)F)cc2)CC(=O)N[C@@H](C(C)C)C(=O)O1 | 3200 |  | Active |  |  |  | 0.43 |  | inhibition (Histone deacetylase 2 [10]): inactive; inhibition (Histone deacetylase 1 [11]): inactive; inhibition (Histone deacetylase 3 [12]): inactive
CCCCCCCC(=O)SCC/C=C/[C@@H]1CC(=O)NCc2cccc(n2)-c2cccc(n2)C(=O)N[C@@H](C(C)C)C(=O)O1 | 75 |  | Active | Active | Active | Active | -16.2 |  | Ratio IC50 (Homo sapiens [13]): 481; IC50 (Histone deacetylase 3 [14]): 27 nM; Ratio IC50 (Homo sapiens [15]): 619; IC50 (Histone deacetylase 2 [8]): 28 nM; Ratio IC50 (Homo sapiens [17]): 464; IC50 (Histone deacetylase 1 [9]): 21 nM
CCCCCCCC(=O)SCC/C=C/[C@@H]1CC(=O)NCc2cccc(n2)CN(C)CC(=O)N[C@@H](C(C)C)C(=O)O1 | 800 | Active |  |  |  |  | 40.8 | 60 | 

Continued, in another order:

GI50 (HCT-116) [nM] | inhibition [4] | Increase in histone H3K9 acetylation (qualitative call) [7] | inhibition (Histone deacetylase 1 [16]) | inhibition (Histone deacetylase 2 [18]) | inhibition (Histone deacetylase 3 [19]) | SMILES | growth at 10 µM [2] [%] | inhibition of growth at 10 µM [3] [%] | other results
750 | Active |  |  |  |  | CCCCCCCC(=O)SCC/C=C/[C@@H]1CC(=O)NCCOCCOCC(=O)N[C@@H](C(C)C)C(=O)O1 | 38.6 | 60 | inhibition (Histone deacetylase 2 [1]): Active; inhibition (Histone deacetylase 3 [5]): Active; inhibition (Histone deacetylase 1 [6]): Active
2670 |  | Active | inactive | inactive | inactive | CCCCCCCC(=O)SCC/C=C/[C@@H]1CC(=O)NCc2cccc(n2)CN(Cc2ccc(Cl)cc2)CC(=O)N[C@@H](C(C)C)C(=O)O1 | 1.42 |  | 
4250 |  | Active | inactive | inactive | inactive | CCCCCCCC(=O)SCC/C=C/[C@@H]1CC(=O)NCc2cccc(n2)CN(Cc2ccc(OC)cc2)CC(=O)N[C@@H](C(C)C)C(=O)O1 | 5.41 |  | 
> 5000 | inactive |  |  |  |  | CCCCCCCC(=O)SCC/C=C/[C@@H]1CC(=O)NCc2cccc(n2)CN(Cc2cccc3ccccc23)CC(=O)N[C@@H](C(C)C)C(=O)O1 | 34.9 |  | inhibition (Histone deacetylase 2 [1]): Active; inhibition (Histone deacetylase 3 [5]): Active; inhibition (Histone deacetylase 1 [6]): Active
> 5000 |  | Active | inactive | inactive | inactive | CCCCCCCC(=O)SCC/C=C/[C@@H]1CC(=O)NCc2cccc(n2)CN(Cc2ccccc2)CC(=O)N[C@@H](C(C)C)C(=O)O1 | -4.39 |  | 
